Results gathered from unrelated publications.
Each line is one published result; the experiments were not run side by side.
Target: Serine/threonine-protein kinase 25 (STK25, Homo sapiens, UniProt O00506)

For COc1cc(-c2cc(-c3ccc(N4CCNCC4)cc3)cnc2C)cc(OC)c1OC, the inhibition was 1% (enzyme activity; inhibitor; 0.1 µM).
The inhibition of COc1cccc2c(NCc3ccccc3)nc(-n3c(N)nc4ccccc43)nc12 is reported as 3.5% (target engagement in cells; inhibitor; chemoproteomics; 20 mM).
The remaining activity of CC(C)(C)c1nc(-c2cccc(NS(=O)(=O)c3c(F)cccc3F)c2F)c(-c2ccnc(N)n2)s1 is reported as 51% (enzyme activity; inhibitor; radiometric; 1 µM).
The remaining binding of CS(=O)(=O)N1CCCC(NC(=O)[C@H](CCC2CCCCC2)NC(=O)c2ccc(CNC(=O)c3cnc4ccccn34)cc2)C1 (some centres unmarked) is reported as 100% (cell-free assay; competition with immobilised ligand; 0.1 µM).
CCCS(=O)(=O)Nc1ccc(F)c(C(=O)c2c[nH]c3ncc(-c4ccc(Cl)cc4)cc23)c1F gave an inhibition of less than 10% (enzyme activity; inhibitor; 1 µM).
For Cn1c2c(c3ccc(Cl)c(Cl)c31)C(C#N)C(C)(C)NC2=O (centres unmarked), the ΔTm was 1.2 °C (thermal stability; DSF; 10 µM).
For CC1=C(C#N)C(c2ccc3c(c2)c(NC(=O)c2ccccc2C)nn3C)C(C#N)=C(C)N1, the remaining binding was 100% (cell-free assay; competition with immobilised ligand; 1 µM).
With Cc1ccc(C(=O)Nc2ccc(CN3CCN(C)CC3)c(C(F)(F)F)c2)cc1C#Cc1cnc2cccnn12 the remaining activity was 98% (enzyme activity; inhibitor; 23.5 nM).
CNC(=O)c1ccc(Nc2ncc(C(F)(F)F)c(NCc3nccnc3N(C)S(C)(=O)=O)n2)cc1 has a remaining binding of 85% (cell-free assay; competition with immobilised ligand; 0.1 µM).
The ΔTm of CCN1CCC2(CC1)NC(=O)c1c(c3ccc(Cl)c(Cl)c3n1C)C2C#N (racemic) is reported as -0.2 °C (thermal stability; DSF; 10 µM).
With O=C1Nc2ccc(Cl)cc2C1=Cc1cc(Cl)c(O)c(Cl)c1 the remaining signal was 94% (cell-free assay; 0.5 µM).
The remaining signal of Cc1ccc(NC(=O)c2ccc(C)c(C(F)(F)F)c2)cc1C#Cc1nn(C2CCC(O)CC2)c2ncnc(N)c12 (centres unmarked) is reported as 66% (cell-free assay; 10 µM).
For C[C@@H]1CN(c2cc(-c3nn(C)c4ccc(OC5(C)CC5)cc34)ncn2)C[C@H](C)O1, the remaining binding was 100% (cell-free assay; competition with immobilised ligand; 1 µM).
COc1cc(Cl)c(C(=O)N[C@@H](CN[C@H]2CC[C@@H](N)CC2)Cc2ccc(C#N)cc2)cc1-c1ccc(CN[C@H](C)c2ccc(C)cc2)o1 gave a remaining activity of 104% (enzyme activity; inhibitor; 1 µM).
COc1cc2ncnc(Nc3ccc(Oc4ccccc4)c(C)c3C)c2cc1OC gave an inhibition of 8% (enzyme activity; inhibitor; 1 µM).
The remaining binding of Cc1noc([C@H]2C[C@@H](c3ccc(C(F)(F)F)cc3)CN(C(=O)N3CCS(=O)(=O)C3)C2)n1 is reported as 89% (cell-free assay; competition with immobilised ligand; 1 µM).
With CC1CCCN1c1nccc(-c2cnn3ncccc23)n1 (centres unmarked) the remaining binding was 100% (binding; 1 µM).
CCOc1cc(-c2nncn2C)ccc1Nc1ncc2cc(C)nc(NCC(C)(C)C)c2n1 gave an inhibition of less than 15% (enzyme activity; inhibitor; FRET; 1 µM).
O=C(Nc1cnc(Oc2ccc(F)cc2)nc1)N1CCc2ncccc2[C@@H]1c1ccc(F)cc1 has a remaining binding of 82% (cell-free assay; competition with immobilised ligand; 1 µM).
The remaining activity of Cc1sc(C(=O)NC2COC2)cc1-n1cc(NC(=O)Nc2c(F)cccc2Cl)cn1 is reported as 70.5% (enzyme activity; inhibitor; 10 µM).
For CC(C)(O)[C@H]1CC[C@H](Nc2ccc3ncc(-c4cccc(C(F)(F)F)c4)n3n2)CC1, the remaining activity was 87% (enzyme activity; inhibitor; 1 µM).
Cn1c2c(Cl)c(Cl)ccc2c2cc[nH]c(=O)c21 has a ΔTm of 0.5 °C (thermal stability; DSF; 10 µM).
The remaining binding of O=C(Nc1ccc(Oc2ccc(F)cc2)cc1)N1CCc2ncccc2[C@H]1c1ccc(F)cc1 is reported as 100% (cell-free assay; competition with immobilised ligand; 1 µM).
N#CCCc1ccc2c(c1)-c1[nH]c3ccc([N+](=O)[O-])cc3c1CC(=O)N2 has a remaining signal of 91.1% (cell-free assay; 0.5 µM).
COc1cc(-c2cn(C3CCc4ccccc4N(CC(F)(F)F)C3=O)nn2)ccc1-n1ccc(C)n1 (centres unmarked) has a remaining binding of 100% (cell-free assay; competition with immobilised ligand; 1 µM).
Cc1ccc(Nc2nccc(N(C)c3ccc4c(C)n(C)nc4c3)n2)cc1S(N)(=O)=O gave a remaining activity of 97.3% (enzyme activity; inhibitor; 0.5 µM).
